Data published in ChEMBL document CHEMBL1156597, “Structure-activity relationship of kahalalide F synthetic analogues” (J Med Chem, 2008).

Assays:
HeLa = experiment: Cytotoxicity against human HeLa cells after 48 hrs by SRB assay; format: functional; settings: for CC50: read-out: LC50 (the source's name)
Method in brief: (§1)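 Cells grown in RPMI 1640 with 10% FBS and penicillin/streptomycin at 37 °C and 5% CO₂, trypsinized, then seeded at 5 × 10³/well. After 18 h drug-free attachment, samples in DMSO/EtOH/PBS (0.5:0.5:99) were added for 48 h continuous exposure. Cells were fixed with cold TCA (1 h, 4 °C) and stained with SRB (10 min). Tris-solubilized stain read at 490 nm. Triplicate wells, mean ± SD; GI₅₀ derived.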

LoVo [1] = experiment: Cytotoxicity against human LoVo cells after 48 hrs by SRB assay; format: functional; settings: for CC50: read-out: LC50 (the source's name)
A549 = experiment: Cytotoxicity against human A549 cells after 48 hrs by SRB assay; format: functional, cell-based; settings: Homo sapiens, A549, 48 h; for GI50: read-out: GI50; method in brief: as §1
[2] = Cytotoxicity against human IGROV-ET cells after 48 hrs by SRB assay; format: functional; settings: for CC50: read-out: LC50 (the source's name); method in brief: as §1
K562 = experiment: Cytotoxicity against human K562 cells after 48 hrs by SRB assay; format: functional; settings: K562, 48 h, read-out: LC50 (the source's name); method in brief: as §1
[3] = Cytotoxicity against human IGROV cells after 48 hrs by SRB assay; format: functional; settings: for CC50: read-out: LC50 (the source's name); method in brief: as §1
HT-29 = experiment: Cytotoxicity against human HT29 cells after 48 hrs by SRB assay; format: functional, cell-based; settings: Homo sapiens, HT-29, 48 h; for CC50: read-out: LC50 (the source's name); method in brief: as §1
LNCaP = experiment: Cytotoxicity against human LNcaP cells after 48 hrs by SRB assay; format: functional; settings: for CC50: read-out: LC50 (the source's name); method in brief: as §1
LoVo [4] = experiment: Cytotoxicity against human doxorubicin resistant LoVo cells after 48 hrs by SRB assay; format: functional; settings: for CC50: read-out: LC50 (the source's name); method in brief: as §1
DU-145 = experiment: Cytotoxicity against human DU145 cells after 48 hrs by SRB assay; format: functional, cell-based; settings: Homo sapiens, DU-145, 48 h; for CC50: read-out: LC50 (the source's name); for GI50: read-out: GI50; method in brief: as §1
[5] = Cytotoxicity against human HeLa-APL cells after 48 hrs by SRB assay; format: functional; method in brief: as §1
PANC-1 = experiment: Cytotoxicity against human PANC1 cells after 48 hrs by SRB assay; format: functional; settings: PANC-1, 48 h; for CC50: read-out: LC50 (the source's name); method in brief: as §1
SK-MEL-28 = experiment: Cytotoxicity against human SK-MEL-28 cells after 48 hrs by SRB assay; format: functional, cell-based; settings: Homo sapiens, SK-MEL-28, 48 h; for GI50: read-out: GI50; for CC50: read-out: LC50 (the source's name); method in brief: as §1

Row | SMILES | CC50 (HeLa) [nM] | GI50 (LoVo [1]) [nM] | TGI (LoVo [1]) [nM] | CC50 (LoVo [1]) [nM] | LC50 (A549) [nM] | TGI (A549) [nM] | GI50 (A549) [nM] | GI50 [2] [nM] | GI50 ([2]; read-out: GI50) [nM] | CC50 [2] [nM] | CC50 (K562) [nM] | GI50 [3] [nM] | GI50 ([3]; read-out: GI50) [nM] | CC50 [3] [nM] | CC50 (HT-29) [nM] | CC50 (LNCaP) [nM] | GI50 (LoVo [4]) [nM] | TGI (LoVo [4]) [nM] | CC50 (LoVo [4]) [nM] | CC50 (DU-145) [nM] | also measured
1 | C/C=C1\NC(=O)[C@H](Cc2ccccc2)NC(=O)[C@@H](C(C)C)NC(=O)[C@@H]([C@H](C)CC)NC(=O)[C@H](NC(=O)[C@H](NC(=O)[C@H](CCCN)NC(=O)[C@H]2CCCCN2C(=O)[C@H](NC(=O)[C@@H](NC(=O)[C@@H](NC(=O)[C@H](NC(=O)CC[C@@H](C)CC)C(C)C)[C@@H](C)O)C(C)C)C(C)C)[C@H](C)CC)[C@H](C)OC(=O)[C@H](C(C)C)NC1=O | 1080 | 2250 | 2340 | 678 | 6720 | 8700 | 8000 | 632 | 894 | 483 | 2160 | 786 | 1390 | 487 | 447 | 1310 | 1220 | 1820 | 1700 | 1300 | GI50 (HeLa): 3080 nM; TGI (HeLa): 2660 nM; GI50 [5]: 1510 nM; LC50 (concentration giving 50% net cell kill) [5]: 978 nM; TGI [5]: 1450 nM; CC50 (PANC-1): 2020 nM; TGI (SK-MEL-28): 1470 nM; GI50 (SK-MEL-28): 1590 nM; CC50 (SK-MEL-28): 1360 nM
2 | C/C=C1\NC(=O)[C@H](Cc2ccccc2)NC(=O)[C@@H](C(C)C)NC(=O)[C@@H]([C@@H](C)CC)NC(=O)[C@H](NC(=O)[C@H](NC(=O)[C@H](CCCN)NC(=O)[C@H]2CCCN2C(=O)[C@H](NC(=O)[C@@H](NC(=O)[C@@H](NC(=O)[C@H](NC(=O)CCCC(C)C)[C@@H](C)O)[C@@H](C)O)C(C)C)C(C)C)[C@@H](C)CC)[C@@H](C)OC(=O)[C@H](C(C)C)NC1=O | 1020 | 367 | 727 | 896 | 1030 | 1260 | 1550 | 231 | 1000 | 257 | 2370 | 909 | 1170 | 582 | 575 | 1140 | 325 | 327 | 331 | 9290 | GI50 (HT-29): 1060 nM; TGI (HT-29): 886 nM; GI50 (LNCaP): 1950 nM; TGI (LNCaP): 2580 nM; TGI (DU-145): 1150 nM; GI50 (DU-145): 1470 nM; GI50 [5]: 1040 nM; LC50 (concentration giving 50% net cell kill) [5]: 977 nM; TGI [5]: 1520 nM; GI50 (PANC-1): 3910 nM; TGI (PANC-1): 5260 nM; CC50 (PANC-1): 2810 nM; TGI (SK-MEL-28): 1160 nM; GI50 (SK-MEL-28): 1220 nM; CC50 (SK-MEL-28): 1100 nM
3 | C/C=C1\NC(=O)[C@H](Cc2ccccc2)NC(=O)[C@@H](C(C)C)NC(=O)[C@@H]([C@H](C)CC)NC(=O)[C@H](NC(=O)[C@H](NC(=O)[C@H](CCCN)NC(=O)[C@H]2Cc3ccccc3CN2C(=O)[C@H](NC(=O)[C@@H](NC(=O)[C@@H](NC(=O)[C@H](NC(=O)CC[C@@H](C)CC)C(C)C)[C@@H](C)O)C(C)C)C(C)C)[C@H](C)CC)[C@H](C)OC(=O)[C@H](C(C)C)NC1=O | 1050 | 2620 | 2540 | 685 | 6500 | 1540 | 1430 | 779 | 1060 | 527 | 2100 | 806 | 1520 | 464 | 426 | 1510 | 2290 | 2490 | 1740 | 1370 | TGI (DU-145): 2280 nM; GI50 (DU-145): 2390 nM; LC50 (concentration giving 50% net cell kill) [5]: 947 nM; CC50 (PANC-1): 1950 nM; TGI (SK-MEL-28): 3110 nM; GI50 (SK-MEL-28): 3630 nM; CC50 (SK-MEL-28): 1560 nM
